Laboratory results: ChEMBL document CHEMBL1833940, “Discovery of 3-(2,6-dichloro-3,5-dimethoxy-phenyl)-1-{6-[4-(4-ethyl-piperazin-1-yl)-phenylamino]-pyrimidin-4-yl}-1-methyl-urea (NVP-BGJ398), a potent and selective inhibitor of the fibroblast growth factor receptor family of receptor tyrosine kinase” (J Med Chem, 2011)
Activity calls are given as the source filed them. The calls are words filed in the database; no cut-off is given here.

Assays:
[1] = biological target: Cytochrome P450 2D6 (Homo sapiens, UniProt P10635); test: Inhibition of CYP2D6 using AMMC as substrate; format: ADME
Procedure, shortened: (§1)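 Human CYP450 inhibition was measured with isoform-specific fluorogenic probe substrates: CEC for 1A2 and 2C19, MFC for 2C9, AMMC for 2D6. Incubation was at 37 °C with an NADPH-regenerating system in 384-well format. Metabolite was quantified by fluorescence, and IC50 was obtained by curve fitting.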

[2] = Tmax in Wistar rat at 10 mg/kg, po by LC-MS/MS analysis; format: ADME, organism-based; set-up: dose 10 mg/kg, route oral; settings: in vivo
Procedure, shortened: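 Female Wistar rats received 5 mg/kg iv into the femoral vein in NMP/PEG200 (1:9), or the monophosphate salt orally at 10 mg/kg (free base) in acetate buffer pH 4.6/PEG300. Serial sublingual plasma samples were taken from 0.083 to 24 h.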

[3] = biological target: Serine/threonine-protein kinase pim-2 (Homo sapiens, UniProt Q9P1W9); test: Inhibition of recombinant PIM2
Procedure, shortened: (§2)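 Purified recombinant kinases under optimized conditions with peptide substrates. ATP was set at each kinase's Km. Phosphorylation was read by microfluidic mobility-shift separation of substrate and product; IC50 determined.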

[4] = biological target: Tyrosine-protein kinase CSK (Homo sapiens, UniProt P41240); test: Inhibition of recombinant CSK
Procedure, shortened: (§3)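 Purified recombinant kinases under optimized conditions, with peptide substrates and ATP at each kinase's Km. Phosphorylation was read out by microfluidic mobility shift, and IC50 values were obtained.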

[5] = biological target: Tyrosine-protein kinase Lck (Homo sapiens, UniProt P06239); test: Inhibition of recombinant LCK kinase; procedure, shortened: as §3
[6] = Clearance in Wistar rat at 5 mg/kg, iv by LC-MS/MS analysis; format: ADME, organism-based; set-up: dose 5 mg/kg, route intravenous; settings: in vivo
Procedure, shortened: (§4)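 Female Wistar rats received either an iv femoral-vein dose of 5 mg/kg in NMP/PEG200 (1:9) or an oral dose of monophosphate salt at 10 mg/kg (free base) in acetate buffer pH 4.6/PEG300. Plasma was sampled by sublingual bleeding at 0.083–24 h (n = 4 staggered, or n = 3–4 serial). Plasma levels were measured by LC-MS/MS (LOQ 10 ng/mL).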

[7] = biological target: Receptor tyrosine-protein kinase erbB-2 (Homo sapiens, UniProt P04626); test: Inhibition of recombinant ERBB2; procedure, shortened: as §2
[8] = biological target: Insulin-like growth factor 1 receptor (Homo sapiens, UniProt P08069); test: Inhibition of recombinant IGF1R; procedure, shortened: as §2
[9] = tested on: RT-112; test: Antiproliferative activity against human RT112 cells overexpressing wild type FGFR3 after 72 hrs; format: functional, cell-based; settings: RT-112, 72 h
Procedure, shortened: (§5)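 Bladder cancer lines from ATCC or DSMZ were seeded in 96-well plates (RT4, RT112 at 8500 cells/well; others at 5000 cells/well) in growth medium. Compound dilutions or DMSO were added 24 h later and incubated 72 h. Cells were fixed with glutaraldehyde, stained with 0.05% methylene blue and eluted with 3% HCl, then OD650 nm was read.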

[10] = biological target: Cytochrome P450 2C19 (Homo sapiens, UniProt P33261); test: Inhibition of CYP2C19 using CEC as substrate; format: ADME; procedure, shortened: as §1
[11] = biological target: Cyclin-dependent kinase 1 (Homo sapiens, UniProt P06493); test: Inhibition of recombinant CDK1; procedure, shortened: as §2
[12] = Cmax in Wistar rat at 10 mg/kg, po by LC-MS/MS analysis; format: ADME, organism-based; set-up: dose 10 mg/kg, route oral; settings: in vivo; procedure, shortened: as §4
[13] = tested on: Rattus norvegicus; test: Inhibition of FGFR autophosphorylation in RT112 tumor bearing po dosed nude rowett rat assessed as decrease in pMAPK concentration administered as a single dose by Western blot analysis; format: functional, organism-based
Procedure, shortened: (§6)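 RT112 subcutaneous xenografts in female nude Rowett rats (n = 4). Single oral gavage of the monophosphate salt at 4.25 or 8.51 mg/kg (free base equivalents) in acetic acid–acetate buffer pH 4.6/PEG300 (1:1). Tumors were collected at time points up to 24 h, frozen, homogenized and lysed. Western blots probed pFRS2(Tyr196) and pMAPK, with total FRS2, total MAPK or β-tubulin as loading controls.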

[14] = biological target: Ephrin type-A receptor 4 (Homo sapiens, UniProt P54764); test: Inhibition of recombinant EPHA4; procedure, shortened: as §2
[15] = tested on: Rattus norvegicus; test: Inhibition of FGFR autophosphorylation in RT112 tumor bearing nude rowett rat assessed as decrease in pFRS2 concentration at 8.51 mg/kg, po administered as a single dose after 16 hrs by Western blot analysis; format: functional, organism-based; set-up: dose 8.51 mg/kg; procedure, shortened: as §6
[16] = tested on: RT-4; test: Antiproliferative activity against human RT4 cells overexpressing wild type FGFR3 after 72 hrs; format: functional, cell-based; settings: RT-4, 72 h; procedure, shortened: as §5
[17] = biological target: Protein kinase C theta type (Homo sapiens, UniProt Q04759); test: Inhibition of recombinant PKCtheta; procedure, shortened: as §2
[18] = biological target: Rho-associated protein kinase 2 (Homo sapiens, UniProt O75116); test: Inhibition of recombinant ROCK2; procedure, shortened: as §2
[19] = biological target: Cyclin-dependent kinase 2 (Homo sapiens, UniProt P24941); test: Inhibition of recombinant CDK2; procedure, shortened: as §3
[20] = biological target: MAP kinase-activated protein kinase 5 (Homo sapiens, UniProt Q8IW41); test: Inhibition of recombinant MK5; procedure, shortened: as §2
[21] = tested on: J82; test: Antiproliferative activity against human J82 cells after 72 hrs; format: functional, cell-based; settings: J82, 72 h; procedure, shortened: as §5
[22] = biological target: Casein kinase I isoform gamma-3 (Homo sapiens, UniProt Q9Y6M4); test: Inhibition of recombinant CK1-gamma3; procedure, shortened: as §2
[23] = Inhibition of recombinant S6K
Procedure, shortened: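 Purified recombinant kinases with peptide substrates and ATP at each kinase's Km. Read-out was microfluidic mobility shift.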

[24] = biological target: Mitogen-activated protein kinase kinase kinase 8 (Homo sapiens, UniProt P41279); test: Inhibition of recombinant COT; procedure, shortened: as §3
[25] = biological target: Phosphatidylinositol 4,5-bisphosphate 3-kinase catalytic subunit alpha isoform (Homo sapiens, UniProt P42336); test: Inhibition of recombinant PI3Kalpha
[26] = biological target: Tyrosine-protein kinase receptor UFO (Homo sapiens, UniProt P30530); test: Inhibition of recombinant AXL; procedure, shortened: as §3
[27] = Tmax in tumor of RT112/luc1 cells implanted athymic nude mouse at 20 mg/kg, po by LC/MS/MS analysis; format: ADME, organism-based, Neoplasm; set-up: dose 20 mg/kg, route oral
Procedure, shortened: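 Female athymic nude mice carrying subcutaneous RT112/luc1 tumors (ca. 300–400 mm3). Dosing was 5 mg/kg iv by tail vein in NMP/PEG200 (1:9) or 20 mg/kg by oral gavage as a suspension in PEG300/D5W (2:1). Groups (n = 4) were sacrificed from 0.083 to 24 h. Plasma and tumor were measured by LC-MS/MS (LOQ 5 ng/mL, 10 ng/g). Noncompartmental analysis used the linear trapezoidal AUC; F was calculated from dose-normalized AUC.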

[28] = tested on: Tumour; test: Drug uptake in tumor of nude rowett rat bearing human RT112 cells at 8.51 mg/kg, po administered as a single dose after 3 hrs by LC-MS/MS analysis; format: ADME, organism-based, Neoplasm, RT-112; set-up: dose 8.51 mg/kg, route oral; settings: in vivo
Procedure, shortened: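 Nude Rowett rats bearing subcutaneous RT112 tumors (n = 4) received a single gavage of monophosphate salt at 4.25 or 8.51 mg/kg free base in acetate buffer pH 4.6/PEG300. Tumors were collected at intervals after dosing, frozen and homogenized in an equal volume of ice-cold PBS. Compound levels were measured by LC-MS/MS (LOQ 3 ng/mL).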

Sequence of Tyrosine-protein kinase CSK (P41240 whole entry): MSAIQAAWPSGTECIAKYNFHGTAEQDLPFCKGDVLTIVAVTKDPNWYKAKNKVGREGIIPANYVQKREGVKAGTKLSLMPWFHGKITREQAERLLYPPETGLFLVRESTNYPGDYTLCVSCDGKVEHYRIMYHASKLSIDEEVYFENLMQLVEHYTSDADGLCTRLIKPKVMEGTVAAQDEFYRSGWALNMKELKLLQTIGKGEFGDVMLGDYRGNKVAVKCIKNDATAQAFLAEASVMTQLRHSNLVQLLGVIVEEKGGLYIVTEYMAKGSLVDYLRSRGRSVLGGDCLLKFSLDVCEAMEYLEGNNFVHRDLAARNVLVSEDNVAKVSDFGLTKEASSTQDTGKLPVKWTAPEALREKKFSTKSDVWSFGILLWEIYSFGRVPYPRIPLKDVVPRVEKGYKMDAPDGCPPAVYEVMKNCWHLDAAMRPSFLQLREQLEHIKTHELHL
Sequence of Receptor tyrosine-protein kinase erbB-2 (P04626 whole entry): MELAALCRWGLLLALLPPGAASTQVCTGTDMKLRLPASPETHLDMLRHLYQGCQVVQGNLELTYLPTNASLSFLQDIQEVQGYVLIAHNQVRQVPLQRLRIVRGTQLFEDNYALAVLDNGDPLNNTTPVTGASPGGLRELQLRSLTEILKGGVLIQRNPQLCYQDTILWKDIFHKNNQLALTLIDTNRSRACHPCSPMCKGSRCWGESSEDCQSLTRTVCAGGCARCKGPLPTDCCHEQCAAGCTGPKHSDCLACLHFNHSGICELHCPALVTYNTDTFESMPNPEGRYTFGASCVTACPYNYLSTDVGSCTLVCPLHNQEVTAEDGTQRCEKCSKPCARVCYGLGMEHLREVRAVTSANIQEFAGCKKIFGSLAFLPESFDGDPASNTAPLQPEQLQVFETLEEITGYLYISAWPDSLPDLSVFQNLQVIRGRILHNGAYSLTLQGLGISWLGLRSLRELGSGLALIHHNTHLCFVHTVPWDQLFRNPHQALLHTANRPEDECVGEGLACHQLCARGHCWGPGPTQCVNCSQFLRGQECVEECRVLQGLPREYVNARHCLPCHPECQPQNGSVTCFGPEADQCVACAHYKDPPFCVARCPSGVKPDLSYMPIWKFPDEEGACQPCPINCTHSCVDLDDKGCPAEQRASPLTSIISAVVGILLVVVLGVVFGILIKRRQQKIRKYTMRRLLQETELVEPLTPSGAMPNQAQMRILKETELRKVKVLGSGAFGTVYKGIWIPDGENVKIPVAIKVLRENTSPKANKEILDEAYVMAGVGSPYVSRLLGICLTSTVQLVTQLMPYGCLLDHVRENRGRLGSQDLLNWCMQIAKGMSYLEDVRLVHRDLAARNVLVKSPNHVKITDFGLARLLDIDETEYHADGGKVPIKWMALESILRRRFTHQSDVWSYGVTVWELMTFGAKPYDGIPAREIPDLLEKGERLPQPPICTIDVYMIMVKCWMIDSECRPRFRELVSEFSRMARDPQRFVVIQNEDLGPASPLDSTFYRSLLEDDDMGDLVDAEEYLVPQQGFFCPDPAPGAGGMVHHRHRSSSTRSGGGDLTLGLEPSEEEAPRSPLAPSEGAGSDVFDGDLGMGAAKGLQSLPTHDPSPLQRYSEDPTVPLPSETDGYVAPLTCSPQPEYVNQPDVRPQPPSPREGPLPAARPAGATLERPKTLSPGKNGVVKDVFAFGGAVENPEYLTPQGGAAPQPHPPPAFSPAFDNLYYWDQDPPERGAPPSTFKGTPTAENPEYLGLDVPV
Sequence of Insulin-like growth factor 1 receptor (P08069 31-736 limits assumed): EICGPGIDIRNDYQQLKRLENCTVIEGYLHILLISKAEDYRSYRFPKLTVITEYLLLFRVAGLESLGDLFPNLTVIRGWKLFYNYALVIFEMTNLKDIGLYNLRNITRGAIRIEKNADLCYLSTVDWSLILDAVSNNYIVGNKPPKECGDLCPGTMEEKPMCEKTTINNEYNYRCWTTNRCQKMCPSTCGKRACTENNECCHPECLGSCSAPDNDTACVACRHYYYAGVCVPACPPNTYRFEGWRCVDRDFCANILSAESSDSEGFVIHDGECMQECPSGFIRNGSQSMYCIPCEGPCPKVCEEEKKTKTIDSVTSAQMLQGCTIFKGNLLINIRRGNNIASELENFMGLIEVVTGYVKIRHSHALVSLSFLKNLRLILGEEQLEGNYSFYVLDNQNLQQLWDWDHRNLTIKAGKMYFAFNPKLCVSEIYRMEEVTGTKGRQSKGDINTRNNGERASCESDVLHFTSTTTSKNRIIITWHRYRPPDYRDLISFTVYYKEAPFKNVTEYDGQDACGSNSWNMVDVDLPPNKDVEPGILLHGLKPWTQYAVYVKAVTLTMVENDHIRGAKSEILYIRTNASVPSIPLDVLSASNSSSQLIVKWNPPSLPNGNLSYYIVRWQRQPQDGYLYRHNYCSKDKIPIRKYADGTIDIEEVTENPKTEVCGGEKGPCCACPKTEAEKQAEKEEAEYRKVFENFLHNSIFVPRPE
Sequence of Insulin-like growth factor 1 receptor (P08069 741-1367 limits assumed): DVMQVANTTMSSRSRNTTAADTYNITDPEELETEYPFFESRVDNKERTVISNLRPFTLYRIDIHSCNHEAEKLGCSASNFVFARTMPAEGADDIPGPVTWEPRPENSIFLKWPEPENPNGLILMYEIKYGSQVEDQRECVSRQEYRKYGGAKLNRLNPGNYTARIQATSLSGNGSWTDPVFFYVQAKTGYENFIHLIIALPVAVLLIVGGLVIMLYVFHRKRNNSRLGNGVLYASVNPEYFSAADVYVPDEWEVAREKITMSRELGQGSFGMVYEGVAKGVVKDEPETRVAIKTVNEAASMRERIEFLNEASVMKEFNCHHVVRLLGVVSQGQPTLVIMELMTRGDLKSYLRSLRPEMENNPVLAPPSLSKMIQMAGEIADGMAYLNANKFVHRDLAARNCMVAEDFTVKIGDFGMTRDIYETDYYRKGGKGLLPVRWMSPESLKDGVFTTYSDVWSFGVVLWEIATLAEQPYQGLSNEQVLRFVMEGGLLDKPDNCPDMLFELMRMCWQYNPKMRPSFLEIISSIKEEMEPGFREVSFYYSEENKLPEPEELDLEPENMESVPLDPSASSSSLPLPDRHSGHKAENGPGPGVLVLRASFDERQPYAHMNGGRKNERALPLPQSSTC
Sequence of Tyrosine-protein kinase Lck (P06239 whole entry): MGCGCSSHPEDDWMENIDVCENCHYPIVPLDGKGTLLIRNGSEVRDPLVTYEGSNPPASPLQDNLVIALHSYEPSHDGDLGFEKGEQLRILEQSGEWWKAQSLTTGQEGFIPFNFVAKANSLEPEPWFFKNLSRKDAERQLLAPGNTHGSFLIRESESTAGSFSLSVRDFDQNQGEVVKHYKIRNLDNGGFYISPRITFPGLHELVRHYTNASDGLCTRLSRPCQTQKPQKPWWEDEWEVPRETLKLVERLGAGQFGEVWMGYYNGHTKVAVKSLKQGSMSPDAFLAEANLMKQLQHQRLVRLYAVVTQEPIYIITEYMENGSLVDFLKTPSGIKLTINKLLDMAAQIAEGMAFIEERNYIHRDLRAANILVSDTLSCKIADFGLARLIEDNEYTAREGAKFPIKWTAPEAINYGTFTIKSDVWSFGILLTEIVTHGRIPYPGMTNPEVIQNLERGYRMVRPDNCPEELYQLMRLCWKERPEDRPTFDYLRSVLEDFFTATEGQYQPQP
Sequence of Ephrin type-A receptor 4 (P54764 whole entry): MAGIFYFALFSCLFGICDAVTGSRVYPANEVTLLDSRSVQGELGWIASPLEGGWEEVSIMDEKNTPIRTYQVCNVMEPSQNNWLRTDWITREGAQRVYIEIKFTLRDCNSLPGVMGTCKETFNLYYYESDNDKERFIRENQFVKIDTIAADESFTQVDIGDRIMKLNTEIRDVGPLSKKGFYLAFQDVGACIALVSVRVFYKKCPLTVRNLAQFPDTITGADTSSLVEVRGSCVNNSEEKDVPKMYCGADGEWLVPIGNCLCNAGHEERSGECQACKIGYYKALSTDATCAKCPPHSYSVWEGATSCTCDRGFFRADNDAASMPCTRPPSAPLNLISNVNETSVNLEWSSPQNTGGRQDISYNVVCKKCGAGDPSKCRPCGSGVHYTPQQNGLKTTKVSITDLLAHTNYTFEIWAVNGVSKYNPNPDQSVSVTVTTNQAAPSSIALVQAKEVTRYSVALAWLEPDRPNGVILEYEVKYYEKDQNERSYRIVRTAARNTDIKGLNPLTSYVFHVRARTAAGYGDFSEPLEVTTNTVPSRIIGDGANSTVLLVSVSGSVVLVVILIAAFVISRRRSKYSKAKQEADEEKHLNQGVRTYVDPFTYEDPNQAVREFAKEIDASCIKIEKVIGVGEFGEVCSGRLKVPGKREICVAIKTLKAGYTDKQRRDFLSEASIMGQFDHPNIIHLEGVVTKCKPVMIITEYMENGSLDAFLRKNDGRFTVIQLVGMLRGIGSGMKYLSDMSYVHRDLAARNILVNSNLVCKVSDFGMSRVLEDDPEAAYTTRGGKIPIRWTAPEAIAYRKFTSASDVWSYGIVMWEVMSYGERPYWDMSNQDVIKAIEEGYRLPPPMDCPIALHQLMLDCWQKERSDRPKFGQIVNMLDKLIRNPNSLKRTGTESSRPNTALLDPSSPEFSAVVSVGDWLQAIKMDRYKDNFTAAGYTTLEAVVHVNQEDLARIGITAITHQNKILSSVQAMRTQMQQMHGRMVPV
Sequence of MAP kinase-activated protein kinase 5 (Q8IW41 whole entry): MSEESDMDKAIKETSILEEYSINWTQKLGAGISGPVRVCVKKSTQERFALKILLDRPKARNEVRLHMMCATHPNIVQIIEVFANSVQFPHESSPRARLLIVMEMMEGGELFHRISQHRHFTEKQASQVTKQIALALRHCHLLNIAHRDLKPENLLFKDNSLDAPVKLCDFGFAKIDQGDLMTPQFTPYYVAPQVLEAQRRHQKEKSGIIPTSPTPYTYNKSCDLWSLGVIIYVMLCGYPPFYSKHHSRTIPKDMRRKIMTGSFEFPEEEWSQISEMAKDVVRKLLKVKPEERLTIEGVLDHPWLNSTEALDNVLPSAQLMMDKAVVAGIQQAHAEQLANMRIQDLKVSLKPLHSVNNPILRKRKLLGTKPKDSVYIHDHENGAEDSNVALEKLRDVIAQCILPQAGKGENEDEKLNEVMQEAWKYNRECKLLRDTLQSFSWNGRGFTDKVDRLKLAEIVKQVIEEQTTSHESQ

CCN1CCN(c2ccc(Nc3cc(N(C)C(=O)Nc4c(Cl)c(OC)cc(OC)c4Cl)ncn3)cc2)CC1.O=P(O)(O)O [INFIGRATINIB PHOSPHATE]
IC50 [1]: > 10 µM | Tmax [2]: 4 h | IC50 [3]: > 10 µM | IC50 [4]: > 10 µM | IC50 [5]: 2.5 µM | clearance [6]: 60 mL/min/kg | IC50 [7]: > 10 µM | IC50 [8]: > 10 µM | IC50 [9]: 0.005 µM | IC50 [10]: > 10 µM | IC50 [11]: > 10 µM | Cmax [12]: 260 nM | inhibition [13]: Dose-dependent effect | IC50 [14]: > 10 µM | inhibition [15]: Active | IC50 [16]: 0.03 µM | IC50 [17]: > 10 µM | IC50 [18]: > 10 µM | IC50 [19]: > 10 µM | IC50 [20]: > 10 µM | IC50 [21]: > 3 µM | IC50 [22]: > 10 µM | IC50 [23]: > 10 µM | IC50 [24]: > 10 µM | IC50 [25]: > 9 µM | IC50 [26]: > 10 µM | Tmax [27]: 8 h | Drug uptake [28]: 1.96 nmol/g
